From ChEMBL document CHEMBL1133504 (J Med Chem, 2000)

Key:
[1] = Evaluated for Pharmacokinetic property: Area under the curve; assay type: ADME; design: concentration or dose not given beside the values
[2] = Evaluated for time required to reach maximum concentration in plasma; assay type: ADME
[3] = test system: Syrian golden hamster; experiment: Suppression of Hamster ethanol intake by 0.07 mmol o.d. i.p.; assay type: functional, Mesocricetus auratus
Outline: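 Male Syrian golden hamsters (80-120 g) at 23 °C on a 12/12-h cycle had free access to chow, water and 15% ethanol. Baseline was 6 days of daily ip saline with 0.5% DMSO. Then 0.07 mmol ip daily for 6 days. 24-h ethanol intake recorded. Mean ± SD of 4-6 hamsters.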

[4] = molecular target: Monoamine oxidase (Mesocricetus auratus); experiment: Inhibition of Hamster Liver mitochondrial Monoamine oxidase.
[5] = test system: Aldehyde dehydrogenase, mitochondrial (Mesocricetus auratus); experiment: Accumulation of 5 HIAL in isolated Hamster Liver Mitochondria at 3 uM.
[6] = test system: Aldehyde dehydrogenase, mitochondrial (Mesocricetus auratus); experiment: Accumulation of 5 HIAL in isolated Hamster Liver Mitochondria at 9 uM.
[7] = test system: Aldehyde dehydrogenase, mitochondrial (Mesocricetus auratus); experiment: Accumulation of 5 HIAL in isolated Hamster Liver Mitochondria at 0.3 uM.
[8] = test system: Aldehyde dehydrogenase, mitochondrial (Mesocricetus auratus); experiment: Accumulation of 5 HIAL in isolated Hamster Liver Mitochondria at 0.9 uM.
[9] = species: Mesocricetus auratus; experiment: Evaluated for percentage inhibition of 5-HIAA formation in isolated Hamster Liver Mitochondria at the 9 uM
[10] = species: Mesocricetus auratus; experiment: Evaluated for the 5-HIAL accumulation in isolated Hamster Liver Mitochondria at the 3 uM

| Structure (SMILES) | AUC [1] | Tmax [2] | IC50 [4] | Control [5] | Control [6] | Control [7] | Control [8] | Suppression [3] | inhibition [9] | Control [10] |
| --- | --- | --- | --- | --- | --- | --- | --- | --- | --- | --- |
| O=C(O)CCCCCCCCCOc1ccc2c(=O)c(-c3ccc(O)cc3)coc2c1 | 73 nM hr ml | 0.5 h | 10000 nM | 189% | 129% | 234% | 233% | 84% |  |  |
| O=C(O)CCCCCOc1ccc2c(=O)c(-c3ccc(O)cc3)coc2c1 | 77 nM hr ml | 0.5 h |  |  |  |  |  | 69% |  |  |
| O=C(O)CCCCCCOc1ccc2c(=O)c(-c3ccc(O)cc3)coc2c1 | 68 nM hr ml | 0.5 h | 2100 nM | 228% | 192% | 310% | 265% | 69% |  |  |
| O=c1c(-c2ccc(O)cc2)coc2cc(O[C@@H]3O[C@H](CO)[C@@H](O)[C@H](O)[C@H]3O)ccc12 [DAIDZIN] | 120 nM hr ml | 1 h |  |  |  |  |  | 62% |  |  |
| O=C(O)CCCCCCCCCCOc1ccc2c(=O)c(-c3ccc(O)cc3)coc2c1 | 56 nM hr ml | 0.5 h |  |  |  |  |  | 86% |  |  |
| O=c1cc(-c2ccccc2)oc2c(O)c(O)ccc12 [7,8-DIHYDROXYFLAVONE] | 111 nM hr ml | 0.5 h |  |  |  |  |  | 0% |  | 79.1% |
| COc1ccc(-c2coc3cc(O)cc(O)c3c2=O)cc1 [BIOCHANIN] | 99 nM hr ml | 1 h |  |  |  |  |  | 0% |  |  |
| O=c1c(-c2ccc(O)cc2)coc2cc(OCCC3OCCCO3)ccc12 | 99 nM hr ml | 0.5 h | 7000 nM | 141% | 86.1% | 165% | 176% | 32% |  |  |
| O=c1cc(-c2ccccc2)oc2cc(O)cc(O)c12 [CHRYSIN] | 110 nM hr ml | 1 h |  |  |  |  |  | 0% |  |  |
| O=c1c(-c2ccc(O)cc2)coc2cc(O)cc(O)c12 [GENISTEIN] | 134 nM hr ml | 1 h |  |  |  |  |  | 0% |  |  |

Now from value to compound, other results behind:

| AUC [1] | Tmax [2] | IC50 [4] | Control [5] | Control [6] | Control [7] | Control [8] | Structure (SMILES) | Suppression [3] | inhibition [9] | Control [10] |
| --- | --- | --- | --- | --- | --- | --- | --- | --- | --- | --- |
| 68 nM hr ml | 2 h | 4000 nM | 87.7% | 42.9% | 112% | 116% | O=c1c(-c2ccc(O)cc2)coc2cc(OCCCCBr)ccc12 | 14% |  |  |
| 130 nM hr ml | 1 h |  |  |  |  |  | O=c1c(-c2ccc(O)cc2)coc2cc(O)ccc12 [DAIDZEIN] | 22% | 80.6% |  |
| 29 nM hr ml | 1 h | 450 nM | 56.1% | 26.7% | 106% | 91% | C=CCOc1ccc2c(=O)c(-c3ccc(O)cc3)coc2c1 | 0% |  |  |
| 141 nM hr ml | 0.5 h | 1700 nM | 63% | 30.5% | 112% | 97.5% | O=c1c(-c2ccc(O)cc2)coc2cc(OCC(O)CO)ccc12 (stereo not drawn) | 0% |  |  |
| 73 nM hr ml | 2 h | 150 nM | 34.7% | 20.5% | 75.8% | 57.8% | O=c1c(-c2ccc(O)cc2)coc2cc(OCCCBr)ccc12 | 0% |  |  |
| 62 nM hr ml | 2 h | 2000 nM | 108% | 74% | 144% | 112% | O=c1c(-c2ccc(O)cc2)coc2cc(OCCCCCCBr)ccc12 | 29% |  |  |
| 38 nM hr ml | 1 h | 300 nM | 34.3% | 17.8% | 88.6% | 62.9% | CCOc1ccc2c(=O)c(-c3ccc(O)cc3)coc2c1 | 0% |  |  |
